Broadly, the IC50 is the concentration that gives 50% inhibition.

The values below come from ChEMBL document CHEMBL4622841, “Structural modifications of indolinones bearing a pyrrole moiety and discovery of a multi-kinase inhibitor with potent antitumor activity” (Bioorg Med Chem, 2020).

The source made the active and inactive calls. The rule behind the calls is not given here. Bounds are passed on as bounds.

In data set [1] the test system is HT-29. The data set is described as follows: Induction of apoptosis in human HT-29 cells assessed as early apoptotic cells at 0.3 uM incubated for 72 hrs by Annexin-V-FITC/propidium iodide staining-based flow cytometric analysis (reference value: 3.18%). The format is functional. A general note: A flow cytometer gives signals particle by particle.
For data set [2], the target named is Cyclin-dependent kinase 2 (Homo sapiens, UniProt P24941). Kind of data set: Inhibition of CDK2 (unknown origin) using FAM-labeled peptide and ATP as substrate preincubated for 10 mins followed by substrate addition measured after 1 hr by mobility shift assay.
The subject of data set [3] is HepG2. The data set is described as follows: Induction of apoptosis in human HepG2 cells assessed as late apoptotic cells at 3 uM incubated for 72 hrs by Annexin-V-FITC/propidium iodide staining-based flow cytometric analysis (reference value: 2.89%). The format is functional.
For data set [4], the target named is Vascular endothelial growth factor receptor 2 (Homo sapiens, UniProt P35968). The data set is described as follows: Inhibition of N-terminal GST fused human VEGFR2 cytoplasmic domain (790 to 1356 (end) residues) expressed in baculovirus expression system using FAM-labeled peptide and ATP as substrate preincubated for 10 mins followed by substrate addition measured after 1 hr by mobility shift assay.

The test system of data set [5] is HUVEC. Kind of data set: Induction of apoptosis in human HUVEC cells assessed as late apoptotic cells at 0.3 uM incubated for 48 hrs by Annexin-V-FITC/propidium iodide staining-based flow cytometric analysis (reference value: 3.48%). The format is functional.
Data set [6] deals with Serine/threonine-protein kinase B-raf (Homo sapiens, UniProt P15056). Kind of data set: Inhibition of B-Raf (unknown origin) using FAM-labeled peptide and ATP as substrate preincubated for 10 mins followed by substrate addition measured after 1 hr by mobility shift assay.
The subject of data set [7] is HepG2. The data set is described as follows: Inhibition of receptor tyrosine kinase in human HepG2 cells assessed as reduction in AKT phosphorylation at Ser473 residue after 24 hrs by Western blotting analysis. The format is cell-based. The procedure, abridged: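 Cells cultured overnight, then treated with compound at different concentrations for 24 h. About 1×10⁶ cells harvested and immunoblotted for p-AKT (Ser473), AKT, p-ERK (Thr202/Tyr204), ERK, with GAPDH as loading control. Detection by chemiluminescence and gel imaging. Blots shown are representative of several experiments.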
In general terms: Immunoblotting shows a protein as a band on a membrane.

In data set [8] the target is Cyclin-dependent kinase 4 (Homo sapiens, UniProt P11802). The data set is described as follows: Inhibition of CDK4 (unknown origin) using FAM-labeled peptide and ATP as substrate preincubated for 10 mins followed by substrate addition measured after 1 hr by mobility shift assay.
Data set [9] has as its target Platelet-derived growth factor receptor beta (Homo sapiens, UniProt P09619). Kind of data set: Inhibition of N-terminal GST-fused human PDGFRbeta cytoplasmic domain (557 to 1106 (end) residues) expressed in baculovirus expression system using FAM-labeled peptide and ATP as substrate preincubated for 10 mins followed by substrate addition measured after 1 hr by mobility shift assay.

Data set [10] relates to MKN-74. Kind of data set: Induction of apoptosis in human MKN74 cells assessed as necrotic cells at 3 uM incubated for 72 hrs by Annexin-V-FITC/propidium iodide staining-based flow cytometric analysis (reference value: 6.29%). The format is functional.
For data set [11], the target named is Vascular endothelial growth factor receptor 1 (Homo sapiens, UniProt P17948). Kind of data set: Inhibition of GST-tagged human recombinant VEGFR1 cytoplasmic domain (781 to 1338 residues) expressed in baculovirus expression system using FAM-labeled peptide and ATP as substrate preincubated for 10 mins followed by substrate addition measured after 1 hr by mobility shift assay.

In data set [12] the test system is HT-29. Kind of data set: Inhibition of colony formation in human HT-29 cells measured after 14 days by crystal violet staining-based assay. The format is functional, cell-based. An outline of the steps:
(§1)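 Cells plated and exposed to test agent at a range of concentrations for 14 days, then colonies counted. Colony formation expressed relative to vehicle-treated cells as mean ± SEM. Significance versus vehicle by unpaired two-tailed Student's t-test.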

Data set [13] in a line: Toxicity in nu/nu mouse xenografted with human HT-29 cells assessed as effect on body weight at 100 mg/kg, po qd for 18 days. The format is organism-based. Conditions: in vivo, 432 h. The procedure, abridged: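 Female nu/nu mice, 4–6 weeks old, implanted subcutaneously in the right flank with HT-29 cells (2×10⁶/mL). Once tumours reached 200 mm³, mice randomised to groups (n = 6) and dosed orally once daily at 100 mg/kg for 18 days. Body weight monitored during treatment. Results given as mean ± SD.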
A general note: Xenograft models place foreign cells or tissue in a host animal.

Data set [14] relates to MKN-74. Kind of data set: Inhibition of colony formation in human MKN74 cells measured after 14 days by crystal violet staining-based assay. The format is functional, cell-based. The procedure, abridged: as §1
Data set [15] can be described thus: Inhibition of N-terminal GST-tagged human recombinant PDGFRalpha D842I mutant expressed in baculovirus-infected Sf9 cells using FAM-labeled peptide and ATP as substrate preincubated for 10 mins followed by substrate addition measured after 1 hr by mobility shift assay.
In data set [16] the test system is HT-29. The data set is described as follows: Inhibition of colony formation in human HT-29 cells at 1 uM measured after 14 days by crystal violet staining-based assay. The format is functional, cell-based. The procedure, abridged:
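HT-29 cells exposed to compound for 14 days and colonies counted. Read-out is colony formation rate relative to vehicle, given as mean ± SEM. Significance versus the vehicle group was tested by unpaired two-tailed Student's t-test.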

The test system of data set [17] is HT-29. Kind of data set: Induction of apoptosis in human HT-29 cells assessed as late apoptotic cells at 1 uM incubated for 72 hrs by Annexin-V-FITC/propidium iodide staining-based flow cytometric analysis (reference value: 6.12%). The format is functional.
The test system of data set [18] is MKN-74. The data set is described as follows: Induction of apoptosis in human MKN74 cells assessed as late apoptotic cells at 1 uM incubated for 72 hrs by Annexin-V-FITC/propidium iodide staining-based flow cytometric analysis (reference value: 12.42%). The format is functional.
Data set [19] relates to MKN-74. The data set is described as follows: Induction of apoptosis in human MKN74 cells assessed as late apoptotic cells at 0.3 uM incubated for 72 hrs by Annexin-V-FITC/propidium iodide staining-based flow cytometric analysis (reference value: 12.42%). The format is functional.
Data set [20] concerns the target T1, Serine/threonine-protein kinase Chk1 (Homo sapiens, UniProt O14757).
T1 sequence (O14757 whole entry): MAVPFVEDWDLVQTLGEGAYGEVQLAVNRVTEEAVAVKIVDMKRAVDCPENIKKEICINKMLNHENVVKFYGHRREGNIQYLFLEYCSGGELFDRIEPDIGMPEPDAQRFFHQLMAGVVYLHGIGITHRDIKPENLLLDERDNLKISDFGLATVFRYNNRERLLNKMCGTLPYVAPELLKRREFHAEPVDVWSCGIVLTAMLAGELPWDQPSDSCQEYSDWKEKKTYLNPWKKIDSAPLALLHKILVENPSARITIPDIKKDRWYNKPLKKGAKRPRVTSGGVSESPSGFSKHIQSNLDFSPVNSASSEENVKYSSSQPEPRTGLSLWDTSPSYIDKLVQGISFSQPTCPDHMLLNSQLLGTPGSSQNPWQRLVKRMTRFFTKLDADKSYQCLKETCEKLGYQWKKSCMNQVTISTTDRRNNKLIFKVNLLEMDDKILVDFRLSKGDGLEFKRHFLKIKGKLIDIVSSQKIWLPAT
Kind of data set: Inhibition of CHK (unknown origin) using FAM-labeled peptide and ATP as substrate preincubated for 10 mins followed by substrate addition measured after 1 hr by mobility shift assay.

The subject of data set [21] is MKN-74. Kind of data set: Induction of apoptosis in human MKN74 cells assessed as late apoptotic cells at 3 uM incubated for 72 hrs by Annexin-V-FITC/propidium iodide staining-based flow cytometric analysis (reference value: 12.42%). The format is functional.

Cyclin-dependent kinase 4, sequence (P11802 whole entry, the tested form may be a part): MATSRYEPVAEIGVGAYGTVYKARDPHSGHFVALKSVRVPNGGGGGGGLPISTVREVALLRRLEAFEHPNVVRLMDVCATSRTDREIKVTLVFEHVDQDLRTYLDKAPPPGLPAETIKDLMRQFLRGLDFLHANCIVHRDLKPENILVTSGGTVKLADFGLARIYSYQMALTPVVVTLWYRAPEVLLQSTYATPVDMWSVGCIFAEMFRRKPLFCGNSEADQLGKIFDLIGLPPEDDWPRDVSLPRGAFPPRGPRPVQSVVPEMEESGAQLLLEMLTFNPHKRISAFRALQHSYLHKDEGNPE
Serine/threonine-protein kinase B-raf, sequence (P15056 whole entry): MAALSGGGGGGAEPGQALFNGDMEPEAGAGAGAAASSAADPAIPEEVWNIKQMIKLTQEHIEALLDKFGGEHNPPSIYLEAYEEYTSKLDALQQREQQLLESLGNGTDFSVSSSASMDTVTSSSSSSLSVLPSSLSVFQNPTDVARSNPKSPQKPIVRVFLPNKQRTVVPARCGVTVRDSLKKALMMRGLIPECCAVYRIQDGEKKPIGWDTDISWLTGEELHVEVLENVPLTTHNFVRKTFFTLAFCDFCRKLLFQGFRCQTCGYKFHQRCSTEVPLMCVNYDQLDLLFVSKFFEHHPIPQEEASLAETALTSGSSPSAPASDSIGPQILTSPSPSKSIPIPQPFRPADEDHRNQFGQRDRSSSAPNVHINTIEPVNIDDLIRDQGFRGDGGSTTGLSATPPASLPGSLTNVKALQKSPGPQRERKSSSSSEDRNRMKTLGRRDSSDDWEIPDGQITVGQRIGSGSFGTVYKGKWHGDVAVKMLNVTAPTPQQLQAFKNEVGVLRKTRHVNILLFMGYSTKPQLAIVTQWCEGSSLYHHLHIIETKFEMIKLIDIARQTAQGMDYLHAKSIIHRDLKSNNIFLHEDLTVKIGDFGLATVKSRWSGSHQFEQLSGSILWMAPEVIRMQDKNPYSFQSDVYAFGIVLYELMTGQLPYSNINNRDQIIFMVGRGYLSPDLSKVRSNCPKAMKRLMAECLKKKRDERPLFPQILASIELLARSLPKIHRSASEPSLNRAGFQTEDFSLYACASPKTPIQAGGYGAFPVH
Vascular endothelial growth factor receptor 1, sequence (P17948 whole entry, the tested form may be a part): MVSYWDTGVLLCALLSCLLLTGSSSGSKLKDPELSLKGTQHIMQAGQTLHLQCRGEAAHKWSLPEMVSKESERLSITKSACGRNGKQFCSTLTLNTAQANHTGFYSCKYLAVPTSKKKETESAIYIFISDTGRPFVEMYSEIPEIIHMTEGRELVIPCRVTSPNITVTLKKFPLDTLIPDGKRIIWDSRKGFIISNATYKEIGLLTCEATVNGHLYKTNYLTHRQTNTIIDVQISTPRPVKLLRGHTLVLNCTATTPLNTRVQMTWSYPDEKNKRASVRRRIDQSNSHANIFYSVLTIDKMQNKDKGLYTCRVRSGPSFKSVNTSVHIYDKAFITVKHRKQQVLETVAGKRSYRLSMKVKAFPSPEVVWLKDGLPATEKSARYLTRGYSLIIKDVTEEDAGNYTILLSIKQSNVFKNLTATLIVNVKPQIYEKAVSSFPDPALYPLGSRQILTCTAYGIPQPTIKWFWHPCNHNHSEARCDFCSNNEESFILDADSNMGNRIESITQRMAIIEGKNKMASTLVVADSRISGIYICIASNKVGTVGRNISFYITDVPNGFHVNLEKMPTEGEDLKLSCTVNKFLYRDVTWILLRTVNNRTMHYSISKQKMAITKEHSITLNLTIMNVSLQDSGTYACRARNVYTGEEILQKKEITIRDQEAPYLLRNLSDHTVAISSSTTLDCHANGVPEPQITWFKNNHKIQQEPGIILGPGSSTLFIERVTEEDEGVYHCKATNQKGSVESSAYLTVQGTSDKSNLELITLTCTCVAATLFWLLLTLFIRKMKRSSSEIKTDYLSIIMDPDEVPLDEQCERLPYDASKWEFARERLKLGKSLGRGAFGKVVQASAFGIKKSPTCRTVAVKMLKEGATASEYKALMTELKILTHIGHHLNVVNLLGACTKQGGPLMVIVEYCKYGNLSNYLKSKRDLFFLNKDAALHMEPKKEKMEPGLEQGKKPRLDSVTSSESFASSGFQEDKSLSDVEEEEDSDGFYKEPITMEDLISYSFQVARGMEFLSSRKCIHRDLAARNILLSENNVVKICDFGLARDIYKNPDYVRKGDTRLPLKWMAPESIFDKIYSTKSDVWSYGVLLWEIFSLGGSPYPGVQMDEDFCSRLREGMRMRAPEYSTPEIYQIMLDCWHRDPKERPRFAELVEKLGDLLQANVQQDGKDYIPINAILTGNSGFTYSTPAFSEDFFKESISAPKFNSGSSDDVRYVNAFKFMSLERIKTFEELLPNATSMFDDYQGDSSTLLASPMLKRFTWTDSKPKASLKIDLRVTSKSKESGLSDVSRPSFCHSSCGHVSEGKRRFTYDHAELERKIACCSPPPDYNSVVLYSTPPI
Platelet-derived growth factor receptor beta, sequence (P09619 whole entry, the tested form may be a part): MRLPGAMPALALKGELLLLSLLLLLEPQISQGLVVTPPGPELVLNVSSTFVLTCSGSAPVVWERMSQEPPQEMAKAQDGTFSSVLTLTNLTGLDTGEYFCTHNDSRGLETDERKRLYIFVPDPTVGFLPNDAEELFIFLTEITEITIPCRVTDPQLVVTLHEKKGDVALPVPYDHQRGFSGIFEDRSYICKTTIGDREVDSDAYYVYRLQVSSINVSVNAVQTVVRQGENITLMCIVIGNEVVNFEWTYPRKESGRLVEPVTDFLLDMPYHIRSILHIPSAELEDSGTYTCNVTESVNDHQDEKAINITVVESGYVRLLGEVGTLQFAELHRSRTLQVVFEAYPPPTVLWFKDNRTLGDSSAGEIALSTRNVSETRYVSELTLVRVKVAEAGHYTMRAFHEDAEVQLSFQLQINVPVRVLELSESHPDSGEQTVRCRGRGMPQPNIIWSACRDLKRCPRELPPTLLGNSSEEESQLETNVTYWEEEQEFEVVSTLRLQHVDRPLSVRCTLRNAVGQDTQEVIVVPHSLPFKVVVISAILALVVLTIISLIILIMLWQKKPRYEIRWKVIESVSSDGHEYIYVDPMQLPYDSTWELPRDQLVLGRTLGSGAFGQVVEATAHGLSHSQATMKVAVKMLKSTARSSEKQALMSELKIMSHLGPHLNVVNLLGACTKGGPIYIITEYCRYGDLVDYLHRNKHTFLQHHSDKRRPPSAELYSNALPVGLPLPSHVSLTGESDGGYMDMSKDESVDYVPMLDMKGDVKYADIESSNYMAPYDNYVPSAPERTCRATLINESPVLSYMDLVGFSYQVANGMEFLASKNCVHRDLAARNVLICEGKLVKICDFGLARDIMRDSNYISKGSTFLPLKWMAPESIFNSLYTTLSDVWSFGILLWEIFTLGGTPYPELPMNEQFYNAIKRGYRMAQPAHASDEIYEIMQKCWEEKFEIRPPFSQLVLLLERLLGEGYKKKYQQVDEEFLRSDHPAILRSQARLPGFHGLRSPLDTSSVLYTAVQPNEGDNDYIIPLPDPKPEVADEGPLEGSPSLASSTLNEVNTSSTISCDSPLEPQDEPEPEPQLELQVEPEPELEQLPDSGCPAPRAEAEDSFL
Vascular endothelial growth factor receptor 2, sequence (P35968 whole entry, the tested form may be a part): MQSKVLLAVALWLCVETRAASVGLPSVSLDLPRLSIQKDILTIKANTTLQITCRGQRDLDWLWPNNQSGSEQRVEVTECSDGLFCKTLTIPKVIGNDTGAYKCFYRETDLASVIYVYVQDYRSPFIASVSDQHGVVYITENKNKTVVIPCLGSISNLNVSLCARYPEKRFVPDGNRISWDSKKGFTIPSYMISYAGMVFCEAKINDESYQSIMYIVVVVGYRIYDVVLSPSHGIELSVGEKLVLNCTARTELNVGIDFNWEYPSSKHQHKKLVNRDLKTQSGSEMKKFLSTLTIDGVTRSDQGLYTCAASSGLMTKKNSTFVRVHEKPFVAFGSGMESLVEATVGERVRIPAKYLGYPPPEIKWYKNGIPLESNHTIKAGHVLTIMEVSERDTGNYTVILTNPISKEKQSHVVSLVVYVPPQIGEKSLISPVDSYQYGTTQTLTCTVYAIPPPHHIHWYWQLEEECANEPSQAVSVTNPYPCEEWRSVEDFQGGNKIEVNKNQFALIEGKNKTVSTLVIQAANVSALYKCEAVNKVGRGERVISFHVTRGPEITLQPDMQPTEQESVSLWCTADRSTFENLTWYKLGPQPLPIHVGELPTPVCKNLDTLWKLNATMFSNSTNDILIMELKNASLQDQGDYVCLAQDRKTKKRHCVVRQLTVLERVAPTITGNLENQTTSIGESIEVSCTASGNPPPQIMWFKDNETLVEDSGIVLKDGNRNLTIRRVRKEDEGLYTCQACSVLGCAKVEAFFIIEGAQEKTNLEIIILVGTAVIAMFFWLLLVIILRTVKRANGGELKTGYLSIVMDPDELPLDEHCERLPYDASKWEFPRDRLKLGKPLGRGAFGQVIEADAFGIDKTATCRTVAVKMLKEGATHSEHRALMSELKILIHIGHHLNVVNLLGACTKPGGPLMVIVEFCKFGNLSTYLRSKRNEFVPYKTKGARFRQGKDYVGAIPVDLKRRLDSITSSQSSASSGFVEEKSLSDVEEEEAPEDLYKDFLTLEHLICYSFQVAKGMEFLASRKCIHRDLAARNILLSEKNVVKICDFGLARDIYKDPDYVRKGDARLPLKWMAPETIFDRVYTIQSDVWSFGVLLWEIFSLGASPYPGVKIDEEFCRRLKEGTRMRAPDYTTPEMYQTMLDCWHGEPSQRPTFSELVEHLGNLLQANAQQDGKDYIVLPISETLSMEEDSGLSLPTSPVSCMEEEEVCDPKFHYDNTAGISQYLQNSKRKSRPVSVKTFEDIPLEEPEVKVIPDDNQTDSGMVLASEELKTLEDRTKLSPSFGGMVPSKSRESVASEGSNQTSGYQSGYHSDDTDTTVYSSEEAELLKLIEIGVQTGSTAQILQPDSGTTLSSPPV

In the case of `COC(=O)c1ccc2c(c1)NC(=O)/C2=C(\Nc1ccc(-n2c(C)ccc2CN2CCN(C)CC2)cc1)c1ccccc1`, the Activity is listed as 3.35% in data set [1]; 64.56% in data set [3]; 2.76% in [5]; 4.15% in data set [10]; “Non-Toxic” in data set [13]; 37.8% in data set [17]. Further, the Activity in data set [18] was determined as 22.1%; in data set [19], 16.86%; in data set [21], 79.51%. Further, the IC50 in data set [2] is over 1000 nM; in data set [4] it was 6.5 nM; in data set [6], over 1000 nM; in [8], over 1000 nM; in [9], 9.9 nM; in data set [11] it was 31 nM. For the same molecule, the IC50 in data set [15] is 7 nM; in [20], over 1000 nM. Besides, the inhibition entry in [7], in data set [12] and in data set [14] was “Dose-dependent effect” in each case. Moreover, the inhibition entry in data set [16] is “Active”.
